Measured values from ChEMBL document CHEMBL1139495, “Retro hydrazino-azapeptoids as peptidomimetics of proteasome inhibitors” (J Med Chem, 2005).
Where a SMILES comes first, the peptide text is derived from it. [ ]: non-standard residue; d: D form. Nle = CCCC[C@H](N)C(=O)O

Key:
[1] = tested on: L1210; assay: Inhibitory concentration of the compound was determined against L1210 cells; type: functional, cell-based; conditions: Mus musculus
Summary of the method: (§1)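 MTT read-out on cultured cells (murine leukemia L1210, melanoma B16, normal melanocyte Mel-A), scoring growth inhibition as either a cytostatic or a cytotoxic effect.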

[2] = tested on: Mel-A (Mus musculus); assay: Inhibitory concentration of the compound was determined against melanocyte Mel-A cells
[3] = tested on: Proteasome; assay: Inhibitory concentration against 20S proteasome chymotrypsin-like activity; type: subcellular
[4] = tested on: B16; assay: Inhibitory concentration of the compound was determined against melanoma B16 cells; type: functional, cell-based; conditions: Mus musculus; summary of the method: as §1
[5] = biological target: T1, Calpain-1 catalytic subunit (Homo sapiens, UniProt P07384); assay: Inhibitory concentration against Calpain I activity
T1 sequence (P07384 whole entry): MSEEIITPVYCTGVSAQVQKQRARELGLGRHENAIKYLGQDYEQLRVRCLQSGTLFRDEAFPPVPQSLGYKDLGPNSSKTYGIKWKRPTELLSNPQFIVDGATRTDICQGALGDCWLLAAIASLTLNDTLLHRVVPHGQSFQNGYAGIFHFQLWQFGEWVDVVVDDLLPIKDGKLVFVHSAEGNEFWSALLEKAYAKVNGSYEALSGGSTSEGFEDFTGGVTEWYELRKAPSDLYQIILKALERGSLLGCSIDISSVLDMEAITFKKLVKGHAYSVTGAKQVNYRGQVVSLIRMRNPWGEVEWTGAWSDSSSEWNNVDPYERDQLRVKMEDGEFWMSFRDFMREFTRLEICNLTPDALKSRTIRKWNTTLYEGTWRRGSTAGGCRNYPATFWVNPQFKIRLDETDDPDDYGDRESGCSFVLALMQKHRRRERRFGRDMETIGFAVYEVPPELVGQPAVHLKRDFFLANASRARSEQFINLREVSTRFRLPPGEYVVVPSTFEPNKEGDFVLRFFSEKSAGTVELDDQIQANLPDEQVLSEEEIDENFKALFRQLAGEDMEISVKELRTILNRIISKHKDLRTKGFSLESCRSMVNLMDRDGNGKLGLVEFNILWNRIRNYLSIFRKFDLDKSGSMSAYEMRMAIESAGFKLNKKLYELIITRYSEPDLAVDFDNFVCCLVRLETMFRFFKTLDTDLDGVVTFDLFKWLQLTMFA

[6] = biological target: Cathepsin B (Homo sapiens, UniProt P07858); assay: (§2) Inhibitory concentration against Cathepsin B activity; type: functional
[7] = as §2
[8] = Inhibitory concentration against peptidyl-glutamyl peptide hydrolase activity
[9] = tested on: Proteasome; assay: Inhibitory effect on 20S proteasome chymotrypsin-like activity; type: subcellular

SMILES | IC50 [1] | IC50 [2] | IC50 [3] | IC50 [4] | IC50 [5] | IC50 [6] | IC50 [7] | IC50 [8] | IC50 [9]
CC(C)CN(CC(=O)N(CC(C)C)NC(=O)OCc1ccccc1)NC(=O)CNNC(=O)CBr | 7.6 µM | 2.3 µM | > 1000 µM | 2.5 µM | – | – | – | – | –
CC(C)CN(CC(=O)N(Cc1ccccc1)NC(=O)OCc1ccccc1)/N=C/c1cccc(B(O)O)c1 | 16.9 µM | 19.9 µM | > 1000 µM | 20.5 µM | – | – | – | – | –
CC(C)CN(NC(=O)OCc1ccccc1)C(=O)CN(Cc1cccnc1)/N=C/c1cccc(B(O)O)c1 | 75 µM | 60.9 µM | > 1000 µM | 74.9 µM | – | – | – | – | –
CC(C)CN(NC(=O)OCc1ccccc1)C(=O)CN(Cc1ccccc1)/N=C/c1cccc(B(O)O)c1 | 16.2 µM | 18.4 µM | 53 µM | 20.4 µM | > 1000 µM | > 1000 µM | – | – | –
CCCC[C@@H](C=O)NC(=O)[C@H](CC(C)C)NC(=O)[C@H](CC(C)C)NC(C)=O (Ac-Leu-Leu-[Nle]-aldehyde) | 3 µM | – | – | 14.5 µM | 1 µM | – | 12 µM | 45 µM | 15 µM
CC(C)CN(NC(=O)OCc1ccccc1)C(=O)CN(Cc1ccccc1)/N=C/c1ccccc1B(O)O | 27.9 µM | 45.1 µM | > 1000 µM | 65.5 µM | – | – | – | – | –
CC(C)CN(CC(=O)N(CC(C)C)NCC(=O)OCc1ccccc1)NC(=O)CBr | 5 µM | 4.5 µM | > 1000 µM | 2.2 µM | – | – | – | – | –
CC(C)CN(NC(=O)OCc1ccccc1)C(=O)CN(Cc1ccccc1)NCc1cccc(Br)c1 | 30 µM | – | > 1000 µM | > 80 µM | – | – | – | – | –
CC(C)CN(CC(=O)N(Cc1cccnc1)NC(=O)OCc1ccccc1)/N=C/c1cccc(B(O)O)c1 | 41.6 µM | 40.3 µM | 350 µM | 21.1 µM | – | – | – | – | –
CC(C)CN(CC(=O)N(CC(C)C)NC(=O)OCc1ccccc1)NC(=O)CBr | 6.5 µM | 3.3 µM | > 1000 µM | 1.3 µM | – | – | – | – | –
CC(C)CN(NC(=O)OCc1ccccc1)C(=O)CN(Cc1ccccc1)NC(=O)CBr | 1.3 µM | 1.8 µM | > 1000 µM | 1.4 µM | – | – | – | – | –
CC(C)CN(NC(=O)OCc1ccccc1)C(=O)CN(Cc1ccccc1)/N=C/c1ccc(B(O)O)cc1 | 14.7 µM | 39.3 µM | > 1000 µM | 32.6 µM | – | – | – | – | –
CC(C)CN(CC(=O)N(Cc1ccccc1)NC(=O)OCc1ccccc1)/N=C/c1ccccc1B(O)O | 18.4 µM | 25.1 µM | > 1000 µM | 33.5 µM | – | – | – | – | –
CC(C)CN(CC(=O)NN(Cc1ccccc1)c1cnccn1)/N=C/c1cccc(B(O)O)c1 | > 80 µM | 33.7 µM | > 1000 µM | > 80 µM | – | – | – | – | –
CC(C)CN(NC(=O)CN(Cc1ccccc1)NC(=O)CBr)C(=O)OCc1ccccc1 | 0.6 µM | – | > 1000 µM | 0.7 µM | – | – | – | – | –
CC(C)CN(CC(=O)N(CC(C)C)NC(=O)OCc1ccccc1)/N=C/c1ccccc1B(O)O | 16.2 µM | 17.3 µM | 50 µM | 26.3 µM | > 1000 µM | > 1000 µM | – | – | –
CC(C)CN(CC(=O)N(CC(C)C)NC(=O)OCc1ccccc1)/N=C/c1cccc(B(O)O)c1 | 21.2 µM | – | 91 µM | 53.9 µM | – | – | – | – | –
CC(C)CN(CC(=O)NN(Cc1ccccc1)c1cnccn1)NC(=O)CBr | 24.1 µM | 14.8 µM | > 1000 µM | 11.4 µM | – | – | – | – | –
CC(C)CN(NC(=O)CN(Cc1ccccc1)/N=C/c1cccc(B(O)O)c1)c1cnccn1 | > 80 µM | 16.3 µM | 500 µM | > 80 µM | – | – | – | – | –
